Screening results: PubChem, several laboratories
CRFR2-BP antag – CRF-BP/CRF-R2 complex antagonism. HEK293 CRF-R2/CRF-BP, CRF-induced calcium fluorescence. inhibition, % at 11.8 µM. actives 0.59% (n = 350,000);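 active = inhibition of the ligand-induced calcium signal above about 50% at the single tested concentration, limit read from the data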
UCH37 DUB inh – inhibitors of human deubiquitinating enzyme UCH37; Q9Y5K5; purified proteasome/UCH37, Ub-AMC cleavage fluorescence; inhibition, % (test concentration not listed); actives 0.33% (n = 330,000);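 active = mean inhibition over replicate wells above about 20%, limit read from the data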
Target sequence (Q9Y5K5 whole entry, looked up): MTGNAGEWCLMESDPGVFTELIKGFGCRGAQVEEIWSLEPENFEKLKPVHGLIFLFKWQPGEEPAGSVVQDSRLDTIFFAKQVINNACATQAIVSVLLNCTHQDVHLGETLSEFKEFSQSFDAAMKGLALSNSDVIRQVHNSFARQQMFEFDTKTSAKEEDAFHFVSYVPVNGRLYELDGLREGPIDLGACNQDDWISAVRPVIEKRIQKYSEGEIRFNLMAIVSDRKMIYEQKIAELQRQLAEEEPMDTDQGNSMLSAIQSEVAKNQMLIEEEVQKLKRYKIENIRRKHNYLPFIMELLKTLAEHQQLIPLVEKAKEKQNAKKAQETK
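Assay system: Proteasome-bound UCH37. Buffer or medium: pH 7.4 Tris-HCl (50 mM) with ovalbumin, ATP-MgCl2, DTT. Incubation: 30 min preincubation with enzyme, 25 min cleavage at room temperature. Measured by: fluorescence, ex 355 nm, em 460 nm. Read-out basis: percent inhibition. Control set: wells without proteasome as full block, compound-free enzyme plus substrate as uninhibited.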
CRFBP-R2 agonist – CRF-BP/CRF-R2 complex agonism; HEK293 CRF-R2/CRF-BP, calcium dye fluorescence (FLIPR); percent of saturating CRF peptide response; activation, % at 13.2 µM; actives 0.46% (n = 350,000);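 active = activation of at least 50%, plus an integration ratio under a set limit after plate pattern correction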
hiPSC survival – hiPSC single-cell survival enhancement; survival enhancement, % at 20 µM; AID 602274; actives 0.044% (n = 360,000); ATPlite luminescence; 100% = ROCK inhibitor wells, 0% = DMSO; in the data active = survival enhancement above about 18%;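 also: cells exposed to compounds for 16 hours before the ATP read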
beta cell repl – inducers of beta-cell replication in MIN6 cells | MIN6 cells proliferation, ATPlite luminescence, 48 h; cells starved in 0.2% serum; 100% = growth in 10% serum | proliferation, % at 10 µM | actives 0.29% (n = 330,000);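 active = compounds whose signal lies at least 3.5 SD above the mean of all wells on their plate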
Cardio protect – protects H9c2 cardiomyocytes from peroxide injury; H2O2 injury protection, ATPLite, 2 h; protection from H2O2 cell death, % at 20 µM; actives 0.63% (n = 360,000); AID 588492;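 active = compounds giving at least 50% protection of heart cells from peroxide-induced death in the single-dose screen, raw or plate-pattern-corrected value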
Numbers stand for hits; n = inactive; x = no result shown. This is a sample that favours compounds with a hit; in the whole collection about 2.1% have one here.

SMILES | CRFR2-BP antag | UCH37 DUB inh | CRFBP-R2 agonist | hiPSC survival | beta cell repl | Cardio protect
CCc1ccc(Nc2n[n+](-c3ccccc3)c(-c3ccc(N(CC)CC)cc3)s2)cc1 | n | n | 67 | n | n | n
COC(=O)NN=C(CCC(=O)O)c1cccs1 | x | n | x | x | x | x
O=c1[nH]c2cc(F)ccc2c2ccc(F)cc12 | n | x | n | n | x | 62
CC(C)C(=O)NC(=S)Nc1ccccc1N1CCN(C(=O)c2ccc(Cl)cc2)CC1 | n | n | n | n | n | 52
CC1=CC(C)(C(Cl)(Cl)Cl)C(C)=CC1=NO (stereo unspecified) | 57 | x | n | n | x | n
C=CCc1c(C)nc(C)nc1NN=Cc1ccccc1O | x | n | x | x | x | x
Cc1c(C=NNC(=O)c2cc3ccccc3o2)c2ccccc2n1C | x | n | x | x | x | x
CCOC(=O)c1ccc(-c2ccc(C=NNC(=O)CN(c3cccc(C)c3)S(C)(=O)=O)o2)cc1 | x | n | x | x | x | x
NC(N)=NN=Cc1ccc(OCc2ccccc2Cl)cc1 | x | n | x | x | x | x
Cc1cc(C(=O)N/N=C/c2cc([N+](=O)[O-])ccc2O)c2ccccc2n1 | n | x | n | n | n | 56
COc1ccc(/C=C2\CC/C(=C\c3ccc(OC)cc3OC)C2=O)c(OC)c1 | n | n | 88 | n | n | n
CSc1nc2nc3c(cn2n1)C(=O)CC(c1ccccc1)C3 (stereo unspecified) | n | n | n | n | n | n
CCOC(=O)c1cnc(-n2nc(C)cc2C)nc1Nc1ccc(OC)cc1 | n | n | n | n | n | 50
CC1CCN(C(=O)C2CCN(S(=O)(=O)c3cccnc3)CC2)CC1 | 75 | n | n | n | n | n
CC(=NNc1ccccc1)c1cc2ccccc2oc1=O | x | n | x | x | x | x
Cc1c(C(=O)NN=Cc2cccc(O)c2)nnn1-c1nonc1N | x | n | x | x | x | x
CN(N=Cc1ccc(Cl)cc1)c1ncc(Cl)cc1C(F)(F)F | x | n | x | x | x | x
CCOC(=O)c1ccc(NC(=NS(=O)(=O)c2ccccc2C)c2ccccc2)cc1 | x | n | x | x | x | x
CCOc1cc(C=NNC(=O)NN=Cc2ccc(O)c(OCC)c2)ccc1O | x | n | x | x | x | x
Cc1ccc(C=NNC(=O)c2cc3c(ccc4ccccc43)o2)o1 | x | n | x | x | x | x
CC(/C=N/Nc1nc(C)cc(C)n1)=C\c1ccc(C(C)C)cc1 | 61 | x | n | n | n | n
COc1ccc(/C=C2\CCC/C(=C\c3ccc(OC)c(OC)c3OC)C2=O)c(OC)c1OC | 69 | n | n | n | n | n
CC(OC(=O)c1ccc(S(C)(=O)=O)c([N+](=O)[O-])c1)C(=O)NC1C2CC3CC(C2)CC1C3 (stereo unspecified) | x | x | x | 24 | x | n
Cc1ccc(NC(=O)C(C)N=C2NS(=O)(=O)c3ccccc32)cc1 (stereo unspecified) | n | n | n | n | n | n
NC(=NOC(=O)CSc1ccccc1)c1cccc([N+](=O)[O-])c1 | x | n | x | x | x | x
SMILES | CRFR2-BP antag | UCH37 DUB inh | CRFBP-R2 agonist | hiPSC survival | beta cell repl | Cardio protect
Cc1onc(-c2ccccc2Cl)c1C(=O)Nc1ccccc1 | n | n | n | n | n | n
O=C(N/N=C/c1ccc(O)cc1)c1ccc(COc2cc(Cl)ccc2Cl)o1 | n | x | n | n | n | 68
CCCCC(=O)N(CCC)CCC | n | n | n | n | x | n
COc1cc(C=NNc2ccc(S(=O)(=O)Nc3ccccc3C(=O)O)cc2[N+](=O)[O-])ccc1O | n | 22 | n | n | n | n
COc1ccc(C(C)=NNc2ccc([N+](=O)[O-])cc2S(=O)(=O)Nc2ccccc2C(=O)O)c(OC)c1 | 66 | n | n | n | n | n
CCN(c1ccc(NS(=O)(=O)c2cc(Cl)ccc2Cl)cc1)C(C)C | 55 | n | n | n | n | n
CS(=O)(=O)c1ccc(C(=O)OCC(=O)NC23CC4CC(CC(C4)C2)C3)cc1[N+](=O)[O-] | n | n | n | n | n | n
CCc1cccc(C)c1NC(=S)N1CCCCC1c1cccnc1 (stereo unspecified) | n | n | 54 | n | n | n
Cc1ccc(CNCc2cc3c(C(C)(C)C)nn(-c4ccccc4)c3[nH]c2=O)cc1 | n | n | n | n | n | 58
CC1=CCC(C(=O)O)(C(=O)NN=Cc2cccnc2)C(c2ccccc2)C1 (stereo unspecified) | x | n | x | x | x | x
O=C(O)C(=O)/C(=C\c1ccccc1)c1ccc2ccccc2n1 | n | n | n | n | n | n
CCN(CC(=O)Nc1ccc(OC)cc1)C(=O)c1cc(-c2cccs2)nn1-c1ccccc1 | n | n | n | n | n | 69
CN1CC=C2C(C#N)=C(N)C(C#N)(C#N)[C@H](c3cccs3)[C@H]2C1 | n | x | 53 | n | x | n
CN(C)c1ccc(/C=C/C(=O)c2ccc(O)cc2)cc1 | n | x | 156 | n | x | n
Cc1ccc(C=NN(C)C2=NS(=O)(=O)c3ccccc32)o1 | x | n | x | x | x | x
COc1cccc(OCCn2c(C)c(C=Nn3cnnc3)c3ccccc32)c1 | x | n | x | x | x | x
Cn1c(=O)[nH]c(=O)c2c1nc(NCCc1ccccc1)n2CC(O)COc1ccccc1 (stereo unspecified) | n | n | n | n | n | 59.5
O=C1/C(=C\c2cc([N+](=O)[O-])ccc2O)SC(=S)N1Cc1ccc(Cl)cc1 | n | n | 140 | n | x | n
CC(=NNC(=O)c1cc2c(s1)CCC(C)C2)c1ccncc1 (stereo unspecified) | x | n | x | x | x | x
COc1cccc(C2C3CN(C)CC=C3C(C#N)=C(N)C2(C#N)C#N)c1OC (stereo unspecified) | n | n | 72 | n | n | n
COc1ccc(NCc2cc3ccccc3[nH]c2=O)cc1 | n | n | n | n | n | 62
COc1ccc(N(CC(=O)NN=C2CCCC2)S(=O)(=O)c2ccccc2)cc1Cl | n | n | 80 | n | n | n
Clc1ccc(Cn2cc(C=Nn3cnnc3)c3ccccc32)c(Cl)c1 | x | n | x | x | x | x
CC(=NNC(=O)c1cccc(S(=O)(=O)Nc2ccc(C)cc2C)c1)c1ccncc1 | x | n | x | x | x | x
O=C(C[n+]1ccc(/C=C/c2ccccc2)cc1)c1ccc2c(c1)OCCO2 | n | x | n | n | n | n
Nc1nnc(SCc2ccccc2Cl)s1 | n | n | n | n | n | n
CCOC(=O)c1cn[nH]c1NC(=S)Nc1ccc(Cl)cc1 | 94 | n | n | n | n | n
COc1ccc(C=NNC(=O)C(=O)NCC2CCCO2)cc1 (stereo unspecified) | x | n | x | x | x | x
